Test results: publication PMC10249145 (Cardiovascular & hematological agents in medicinal chemistry, 2023)
Counter-ions that a name gives are not always drawn. Values belong to the compound of their own block, whether it stands above or below them.

Columns and labels:
[1] = tested on: human plasma; details: normal human plasma, positive controls; cited from earlier work
[2] = tested on: human plasma; details: normal human plasma, positive controls; cited from earlier work; remark: listed apart in the source
[3] = target: T1, human FXIIa (Homo sapiens, UniProt P00748); assay: Direct inhibition of human FXIIa, chromogenic substrate hydrolysis assay; assay type: biochemical
T1 sequence (P00748 20-615): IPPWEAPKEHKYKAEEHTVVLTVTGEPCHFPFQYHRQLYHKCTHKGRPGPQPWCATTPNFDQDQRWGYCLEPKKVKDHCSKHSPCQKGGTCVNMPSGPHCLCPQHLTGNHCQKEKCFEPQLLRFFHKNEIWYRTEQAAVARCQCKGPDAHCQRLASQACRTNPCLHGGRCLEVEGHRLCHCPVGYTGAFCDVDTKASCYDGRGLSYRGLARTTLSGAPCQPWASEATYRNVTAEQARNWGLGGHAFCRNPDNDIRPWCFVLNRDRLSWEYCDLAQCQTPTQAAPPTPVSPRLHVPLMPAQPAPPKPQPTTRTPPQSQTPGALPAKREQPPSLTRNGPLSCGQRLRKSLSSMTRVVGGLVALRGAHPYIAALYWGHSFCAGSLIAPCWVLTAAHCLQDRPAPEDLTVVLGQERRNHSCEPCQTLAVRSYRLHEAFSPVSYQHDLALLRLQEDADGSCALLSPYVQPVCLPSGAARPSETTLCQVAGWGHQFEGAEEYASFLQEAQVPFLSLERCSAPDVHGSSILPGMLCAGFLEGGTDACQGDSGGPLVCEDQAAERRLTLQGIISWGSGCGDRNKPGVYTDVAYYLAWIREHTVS
Method in brief: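 Human FXIIa (stock 200 nM) was preincubated for 5 min with test compound or vehicle in Tris-HCl pH 7.4 with NaCl, 2.5 mM CaCl2, 0.1% PEG8000 and 0.02% Tween80 at 37 °C. Spectrozyme FXIIa (stock 5 mM) was then added. Twelve in-well concentrations (500–0.0025 μM) were tested. Residual activity was taken from the initial A405 rate, and a logistic fit gave IC50, efficacy and Hill slope (±1 S.E.).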

[4] = target: thrombin (Homo sapiens, UniProt P00734); assay: Inhibition of thrombin, chromogenic substrate hydrolysis assay; assay type: biochemical
Method in brief: (§1)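 Thrombin at about 6 nM with Spectrozyme TH at 50 μM (in-well), in pH 7.4 Tris-HCl buffer with NaCl, CaCl2, PEG8000 and Tween80. Substrate level was set from its KM. Residual activity was measured across several test compound concentrations, and a logistic fit of concentration-dependent inhibition gave IC50, efficacy and Hill slope.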

[5] = tested on: thrombin; assay: as above; assay type: biochemical, human; details: ratio of IC50 values
Method in brief: as §1

[6] = target: FXa (Homo sapiens, UniProt P00742, DEL180-234); assay: Inhibition of FXa, chromogenic substrate hydrolysis assay; assay type: biochemical
Method in brief: (§2)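 In-well FXa was about 1.09 nM with Spectrozyme FXa at 125 μM (from KM), in pH 7.4 Tris-HCl containing NaCl, 2.5 mM CaCl2, 0.1% PEG8000 and 0.02% Tween80. Several test compound concentrations were used; residual activity was fitted with a logistic equation for IC50 where inhibition was concentration-dependent.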

[7] = tested on: FXa; assay: as above; assay type: biochemical, human; details: ratio of IC50 values
Method in brief: as §2

[8] = target: FXIa (Homo sapiens, UniProt P03951); assay: Inhibition of FXIa, chromogenic substrate hydrolysis assay; assay type: biochemical
FXIa (Homo sapiens, UniProt P03951), sequence (P03951 19-625): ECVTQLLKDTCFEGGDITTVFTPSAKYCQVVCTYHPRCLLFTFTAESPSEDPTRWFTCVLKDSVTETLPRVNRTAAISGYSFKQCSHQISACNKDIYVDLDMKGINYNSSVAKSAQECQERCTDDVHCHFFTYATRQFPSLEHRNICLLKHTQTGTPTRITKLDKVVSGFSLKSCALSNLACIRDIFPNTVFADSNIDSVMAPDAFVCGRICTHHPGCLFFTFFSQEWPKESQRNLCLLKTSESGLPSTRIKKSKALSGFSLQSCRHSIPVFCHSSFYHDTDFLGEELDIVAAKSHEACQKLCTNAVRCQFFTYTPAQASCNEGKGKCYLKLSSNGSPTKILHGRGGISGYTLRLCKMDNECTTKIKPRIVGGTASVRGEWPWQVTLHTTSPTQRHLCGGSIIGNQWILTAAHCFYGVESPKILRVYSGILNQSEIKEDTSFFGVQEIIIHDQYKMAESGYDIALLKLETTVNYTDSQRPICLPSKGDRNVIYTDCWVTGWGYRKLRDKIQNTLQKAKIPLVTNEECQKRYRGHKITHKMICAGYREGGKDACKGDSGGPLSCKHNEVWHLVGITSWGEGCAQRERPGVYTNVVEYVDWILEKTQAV
Method in brief: (§3)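 Human FXIa activity was measured with chromogenic substrate S-2366 in pH 7.4 Tris-HCl with NaCl, 2.5 mM CaCl2, 0.1% PEG8000 and 0.02% Tween80. Residual activity was measured at several test compound concentrations, and a logistic fit gave IC50, efficacy and Hill slope.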

[9] = tested on: FXIa; assay: as above; assay type: biochemical, human; details: ratio of IC50 values
Method in brief: as §3

[10] = target: human plasmin (Homo sapiens, UniProt P00747); assay: Inhibition of plasmin, chromogenic substrate hydrolysis assay; assay type: biochemical
human plasmin (Homo sapiens, UniProt P00747), sequence (P00747 97-810): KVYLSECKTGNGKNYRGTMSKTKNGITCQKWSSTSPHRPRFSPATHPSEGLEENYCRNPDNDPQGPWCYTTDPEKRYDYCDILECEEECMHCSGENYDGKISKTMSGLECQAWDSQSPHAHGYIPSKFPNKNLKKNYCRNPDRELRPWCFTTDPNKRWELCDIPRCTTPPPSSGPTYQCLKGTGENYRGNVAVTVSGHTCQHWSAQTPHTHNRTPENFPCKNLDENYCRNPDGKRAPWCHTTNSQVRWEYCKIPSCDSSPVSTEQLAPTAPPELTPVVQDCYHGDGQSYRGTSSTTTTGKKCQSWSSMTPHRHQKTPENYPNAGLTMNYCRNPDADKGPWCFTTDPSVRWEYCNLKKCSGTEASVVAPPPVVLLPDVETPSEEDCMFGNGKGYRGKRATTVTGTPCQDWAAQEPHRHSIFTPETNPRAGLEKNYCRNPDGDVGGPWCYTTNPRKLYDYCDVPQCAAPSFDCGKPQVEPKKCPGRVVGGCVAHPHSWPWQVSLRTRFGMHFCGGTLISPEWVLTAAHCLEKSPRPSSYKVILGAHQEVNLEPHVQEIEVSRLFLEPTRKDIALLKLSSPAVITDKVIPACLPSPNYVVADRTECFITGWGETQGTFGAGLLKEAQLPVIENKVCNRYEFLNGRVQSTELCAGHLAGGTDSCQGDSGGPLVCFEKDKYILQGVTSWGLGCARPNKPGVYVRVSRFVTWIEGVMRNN
Method in brief: (§4)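 Human plasmin at about 20 nM with Spectrozyme PL at 50 μM in-well (set from KM), in pH 7.4 Tris-HCl with NaCl, 2.5 mM CaCl2, 0.1% PEG8000 and 0.02% Tween80. Residual activity was measured at several test compound concentrations, and a logistic fit gave IC50, efficacy and Hill slope.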

[11] = tested on: human plasmin; assay: as above; assay type: biochemical; details: ratio of IC50 values
Method in brief: as §4

[12] = target: FIXa (Homo sapiens, UniProt P00740, DEL192-226); assay: Inhibition of FIXa, chromogenic substrate hydrolysis assay; assay type: biochemical
Method in brief: (§5)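 FIXa assay: about 89 nM enzyme and 850 μM Spectrozyme FIXa (in-well, level set from KM), in pH 7.4 Tris-HCl with NaCl, CaCl2, PEG8000 and Tween80. Residual activity was measured at several test compound concentrations and fitted with a logistic equation for IC50 where inhibition was concentration-dependent.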

[13] = tested on: FIXa; assay: as above; assay type: biochemical, human; details: ratio of IC50 values
Method in brief: as §5

[14] = target: T2, FVIIa/tissue factor (Homo sapiens, UniProt P08709); assay: Inhibition of FVIIa/tissue factor, chromogenic substrate hydrolysis assay; assay type: biochemical
T2 sequence (P08709 61-466): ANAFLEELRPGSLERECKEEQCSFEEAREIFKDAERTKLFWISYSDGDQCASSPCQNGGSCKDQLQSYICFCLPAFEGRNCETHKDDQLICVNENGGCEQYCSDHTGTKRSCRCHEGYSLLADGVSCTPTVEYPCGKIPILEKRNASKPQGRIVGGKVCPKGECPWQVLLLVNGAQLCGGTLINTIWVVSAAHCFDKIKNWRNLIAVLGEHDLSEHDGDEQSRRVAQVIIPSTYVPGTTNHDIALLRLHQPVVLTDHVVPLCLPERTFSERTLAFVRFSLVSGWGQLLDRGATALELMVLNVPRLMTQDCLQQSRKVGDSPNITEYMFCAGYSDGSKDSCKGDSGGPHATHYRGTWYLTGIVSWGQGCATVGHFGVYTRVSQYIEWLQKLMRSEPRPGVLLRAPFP
Method in brief: (§6)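 FVIIa/tissue factor: enzyme about 8 nM with Spectrozyme VIIa at 1000 μM in-well, chosen from KM. Buffer was pH 7.4 Tris-HCl with NaCl, 2.5 mM CaCl2, 0.1% PEG8000 and 0.02% Tween80. Residual chromogenic activity was measured at several test compound concentrations, and a logistic fit gave IC50 where inhibition was concentration-dependent.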

[15] = tested on: FVIIa/tissue factor; assay: as above; assay type: biochemical, human; details: ratio of IC50 values
Method in brief: as §6

[16] = target: human plasma kallikrein (Homo sapiens, UniProt P03952); assay: Inhibition of plasma kallikrein, chromogenic substrate hydrolysis assay; assay type: biochemical
human plasma kallikrein (Homo sapiens, UniProt P03952), sequence (P03952 20-638): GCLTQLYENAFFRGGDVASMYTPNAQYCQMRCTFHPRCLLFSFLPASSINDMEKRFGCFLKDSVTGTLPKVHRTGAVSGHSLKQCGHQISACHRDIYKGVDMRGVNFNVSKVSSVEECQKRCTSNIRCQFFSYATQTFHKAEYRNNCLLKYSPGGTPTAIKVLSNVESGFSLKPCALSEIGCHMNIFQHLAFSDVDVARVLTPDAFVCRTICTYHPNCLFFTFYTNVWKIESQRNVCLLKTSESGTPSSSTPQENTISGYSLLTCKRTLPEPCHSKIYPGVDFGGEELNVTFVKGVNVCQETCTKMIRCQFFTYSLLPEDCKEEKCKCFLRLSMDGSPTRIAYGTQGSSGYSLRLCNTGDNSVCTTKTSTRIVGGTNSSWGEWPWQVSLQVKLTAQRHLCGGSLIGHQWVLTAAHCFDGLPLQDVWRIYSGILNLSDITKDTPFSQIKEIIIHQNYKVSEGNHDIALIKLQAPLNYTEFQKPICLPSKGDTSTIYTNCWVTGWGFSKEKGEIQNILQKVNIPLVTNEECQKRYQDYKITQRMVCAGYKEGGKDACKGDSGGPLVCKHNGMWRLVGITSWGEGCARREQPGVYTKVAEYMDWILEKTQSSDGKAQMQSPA
Method in brief: (§7)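 Human plasma kallikrein was used at about 3 nM with Spectrozyme PK at 100 μM (in-well, set from KM), in pH 7.4 Tris-HCl with NaCl, CaCl2, PEG8000 and Tween80. Residual activity was measured at several test compound concentrations; IC50 was fitted by logistic equation where inhibition was concentration-dependent.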

[17] = tested on: human plasma kallikrein; assay: as above; assay type: biochemical; details: ratio of IC50 values
Method in brief: as §7

[18] = target: T3, bovine trypsin (Bos taurus, UniProt P00760); assay: Inhibition of trypsin, chromogenic substrate hydrolysis assay; assay type: biochemical
T3 sequence (P00760 24-246): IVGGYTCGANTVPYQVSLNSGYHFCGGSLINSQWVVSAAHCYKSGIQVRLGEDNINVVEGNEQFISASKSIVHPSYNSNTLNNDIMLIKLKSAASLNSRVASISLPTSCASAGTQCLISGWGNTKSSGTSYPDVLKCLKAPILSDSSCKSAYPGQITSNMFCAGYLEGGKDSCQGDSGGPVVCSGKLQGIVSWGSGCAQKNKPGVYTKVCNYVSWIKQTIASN
Method in brief: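 Bovine trypsin at 500 ng/mL with S-2222 at 650 μM in-well (substrate level from KM), in pH 7.4 Tris-HCl containing NaCl, CaCl2, PEG8000 and Tween80. Residual activity was measured at several test compound concentrations, with logistic fitting for IC50 where inhibition was concentration-dependent.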

[19] = target: bovine α-chymotrypsin (Bos taurus, UniProt P00766, DEL14-15/DEL147-148); assay: Inhibition of chymotrypsin, chromogenic substrate hydrolysis assay; assay type: biochemical
Method in brief: (§8)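 Bovine α-chymotrypsin at 500 ng/mL with N-succinyl-Ala-Ala-Pro-Phe-p-nitroanilide at 910 μM in-well (from KM), in pH 7.4 Tris-HCl with NaCl, CaCl2, PEG8000 and Tween80. Residual activity was measured over several test compound concentrations, with logistic fitting for IC50 where inhibition was concentration-dependent.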

[20] = tested on: bovine α-chymotrypsin; assay: as above; assay type: biochemical; details: ratio of IC50 values
Method in brief: as §8

[21] = target: T1, human FXIIa; assay: Affinity to human FXIIa by intrinsic tryptophan fluorescence spectroscopy; assay type: binding
Method in brief: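 Test compound (100 μM) was titrated into human FXIIa (350 nM) in 50 mM Tris-HCl pH 7.4 with 150 mM NaCl and 0.1% PEG8000 at 37 °C. Intrinsic tryptophan fluorescence was read at λem 348 nm (λex 280 nm). The fluorescence change was fitted to a quadratic equilibrium binding equation to give Kd.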

[22] = target: T1, human FXIIa; assay: Inhibition of FXIIa-mediated activation of FXI to FXIa; assay type: biochemical
Method in brief: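 Zymogen FXI (4 μM as added), human FXIIa (200 nM as added) and test compound (1000–0.32 μM as added) were combined in Tris-HCl pH 7.4 at 37 °C. After 5 min, S-2366 (stock 6.9 mM) was added. The FXIa generated was measured as the initial A405 rate. A logistic fit of relative residual activity gave IC50 and efficacy.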

[23] = tested on: human plasma; assay: Activated partial thromboplastin time; assay type: biochemical; details: normal human plasma, ellagic acid APTT reagent
Method in brief: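 Citrated pooled normal human plasma was mixed with test compound (solutions of 0–983 μM as added) and prewarmed ellagic acid APTT reagent (0.2%). After 4 min at 37 °C, clotting was started with prewarmed 25 mM CaCl2 and the clotting time was read on a fibrometer. The concentration giving a 1.5-fold increase in APTT was derived. Values are means of three experiments.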

[24] = tested on: human plasma; assay: Prothrombin time; assay type: biochemical; details: normal human plasma; highest concentration tested about 980 μM
Method in brief: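 Thromboplastin-D was reconstituted in distilled water and warmed to 37 °C. Citrated pooled normal human plasma was incubated with test compound (solutions of 0–983 μM as added) for 30 s at 37 °C. Clotting was started by adding the prewarmed thromboplastin-D and the clotting time was read on a fibrometer. The concentration giving a 1.5-fold increase in PT was derived. Values are means of three experiments.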

[25] = human FXIIa, pH 7.4, 37 °C, ± 1 S.E.

Structure (SMILES): CC1CNc2c(cccc2S(=O)(=O)N[C@@H](CCCNC(=N)N)C(=O)N2CC[C@@H](C)C[C@@H]2C(=O)O)C1 (stereo partly drawn) [Argatroban HCl]
- APTT (EC×1.5) [1]: ~0.19 μM^b
- PT (EC×1.5) [2]: ~0.13 µM

- HS (Hill slope) [3, 25]: 1.7 ± 0.4
- IC50 [4]: 235 ± 52.5 µM
- DeltaY (efficacy of inhibition) ([4]; Thrombin): 106 ± 7%
- HS (Hill slope) ([4]; Thrombin): 0.4 ± 0.1
- IC50 [6]: > 577 µM
- IC50 [8]: 16.8 ± 6.7 µM
- DeltaY (efficacy of inhibition) ([8]; FXIa): 32 ± 11%
- HS (Hill slope) ([8]; FXIa): 1.9 ± 2.8
- IC50 [10]: 83.2 ± 37 µM
- DeltaY (efficacy of inhibition) ([10]; Plasmin): 25 ± 12%
- HS (Hill slope) ([10]; Plasmin): 1.4 ± 1.6
- IC50 [12]: > 1000 µM
- IC50 [14]: > 1000 µM
- IC50 [16]: > 500 µM
- IC50 [18]: > 1000 µM
- selectivity to FXIIa over trypsin ([18]; ratio of IC50 values): at least 4545 fold
- IC50 [19]: > 1000 µM
- Kd [21]: 0.98 ± 0.13 µM
- IC50 [22]: ~2 µM
- efficacy of FXIIa inhibition using the macromolecule substrate FXI ([22]; residual FXIa activity by S-2366, pH 7.4, 37 °C): ~ 41%
Structure (SMILES): COC(=O)c1nc(N)n(C(=O)c2ccc(C(C)(C)C)cc2)n1 [Inhibitor 1, Methyl 5-amino-1-(4-(tert-butyl)benzoyl)-1H-1,2,4-triazole-3-carboxylate]
- selectivity index to human FXIIa over thrombin [5]: 2137 fold
- selectivity to FXIIa over FXa [7]: at least 4545 fold
- selectivity index to human FXIIa over FXIa [9]: 153 fold
- selectivity index to human FXIIa over plasmin [11]: 756 fold
- selectivity to FXIIa over FIXa [13]: at least 4545 fold
- selectivity to FXIIa over FVIIa/TF [15]: at least 4545 fold
- selectivity to FXIIa over plasma kallikrein [17]: at least 4545 fold
- selectivity to FXIIa over α-chymotrypsin [20]: at least 4545 fold
- APTT (EC×1.5), concentration required to increase APTT by 1.5-fold [23]: ~340 µM
- APTT (EC×1.5), concentration required to increase APTT by 1.5-fold ([23]; listed as 1): ~ 340 μM
- PT (EC×1.5), concentration required to increase PT by 1.5-fold [24]: not significantly affected

- decrease in the inhibition potency ([3]; FXIIa IC50 relative to inhibitor 1): ~ 2.2 fold
- DeltaY (efficacy of inhibition) [3, 25]: 92.2 ± 3.1%
- HS (Hill slope) [3, 25]: 1.09 ± 0.14
Structure (SMILES): COC(=O)c1nc(N)n(C(=O)c2ccccc2)n1 [Inhibitor 2, Methyl 5-amino-1-benzoyl-1H-1,2,4-triazole-3-carboxylate]
